Assay results taken from ChEMBL document CHEMBL1671867, “Novel polymyxin derivatives carrying only three positive charges are effective antibacterial agents” (Antimicrob Agents Chemother, 2008).
Converted amounts (≈) assume the structure as drawn. The source made the active and inactive calls. No cut-off for these calls is given here.

Assays:
[1] = tested on: Escherichia coli; experiment: Antibacterial activity against Escherichia coli IH3080 assessed as reduction in bacterial count at 2 ug/ml using fresh compound stock solution; format: functional, organism-based
[2] = tested on: Escherichia coli; experiment: Antibacterial activity against Escherichia coli ATCC 25992 by Etest method; format: functional
How it was run: (§1)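 E-strip MIC on Mueller-Hinton agar without added peptide; inoculum per manufacturer, matching CLSI M2-A9.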

[3] = tested on: Pseudomonas aeruginosa; experiment: (§2) Antibacterial activity against Pseudomonas aeruginosa ATCC 27853by Etest method in presence of […] NAB739; format: functional
[4] = tested on: Pseudomonas aeruginosa; experiment: as §2; format: functional; remark: listed apart in the source
[5] = tested on: Pseudomonas aeruginosa; experiment: Antibacterial activity against Pseudomonas aeruginosa ATCC 27853by Etest method; format: functional
How it was run: (§3)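 MICs of the antibiotic taken from E-strips on Mueller-Hinton agar, run both with and without peptide. […] Inoculum was prepared per the strip manufacturer, matching CLSI M2-A9.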

[6] = tested on: Acinetobacter baumannii; experiment: Antibacterial activity against Acinetobacter baumannii F264 by Etest method in presence of 1 ug/ml NAB739; format: functional
[7] = tested on: Acinetobacter baumannii; experiment: Antibacterial activity against Acinetobacter baumannii F264 by Etest method in presence of 0.5 ug/ml NAB739; format: functional
[8] = tested on: Acinetobacter baumannii; experiment: (§4) Antibacterial activity against Acinetobacter baumannii F264 by Etest method in presence of […] NAB739; format: functional
[9] = tested on: Acinetobacter baumannii; experiment: Antibacterial activity against Acinetobacter baumannii F264 by Etest method; format: functional; how it was run: as §1
[10] = tested on: Acinetobacter baumannii; experiment: as §4; format: functional; remark: listed apart in the source
[11] = tested on: Acinetobacter baumannii; experiment: Antibacterial activity against Acinetobacter baumannii ATCC 19606 by Etest method in presence of 1 ug/ml NAB739; format: functional
[12] = tested on: Acinetobacter baumannii; experiment: Antibacterial activity against Acinetobacter baumannii ATCC 19606 by Etest method in presence of 0.5 ug/ml NAB739; format: functional
[13] = tested on: Acinetobacter baumannii; experiment: (§5) Antibacterial activity against Acinetobacter baumannii ATCC 19606 by Etest method in presence of […] NAB739; format: functional
[14] = tested on: Acinetobacter baumannii; experiment: as §5; format: functional; remark: listed apart in the source
[15] = tested on: Acinetobacter baumannii; experiment: Antibacterial activity against Acinetobacter baumannii ATCC 19606 by Etest method; format: functional
[16] = tested on: Pseudomonas aeruginosa; experiment: Antibacterial activity against Pseudomonas aeruginosa ATCC 27853by Etest method in presence of 0.5 ug/ml NAB739; format: functional; how it was run: as §3
[17] = tested on: Pseudomonas aeruginosa; experiment: Antibacterial activity against Pseudomonas aeruginosa ATCC 27853by Etest method in presence of 1 ug/ml NAB739; format: functional; how it was run: as §3
[18] = tested on: Pseudomonas aeruginosa; experiment: Antibacterial activity against Pseudomonas aeruginosa ATCC 27853by Etest method in presence of 2 ug/ml NAB739; format: functional
[19] = tested on: Escherichia coli; experiment: Antibacterial activity against Escherichia coli ATCC […] by Etest method in presence of 1 ug/ml NAB7061; format: functional
[20] = tested on: Escherichia coli; experiment: Antibacterial activity against Escherichia coli ATCC […] by Etest method in presence of 2 ug/ml NAB7062; format: functional
[21] = tested on: Escherichia coli; experiment: Antibacterial activity against Escherichia coli ATCC […] by Etest method in presence of 4 ug/ml NAB7064; format: functional
[22] = tested on: Escherichia coli; experiment: Antibacterial activity against Escherichia coli IH3080 by Etest method; format: functional; how it was run: as §1
[23] = tested on: Escherichia coli; experiment: Antibacterial activity against Escherichia coli IH3080 by Etest method in presence of 1 ug/ml NAB7061; format: functional
[24] = tested on: Escherichia coli; experiment: Antibacterial activity against Escherichia coli IH3080 by Etest method in presence of 2 ug/ml NAB7062; format: functional
[25] = tested on: Escherichia coli; experiment: Antibacterial activity against Escherichia coli IH3080 by Etest method in presence of 4 ug/ml NAB7064; format: functional
[26] = tested on: Escherichia coli; experiment: Antibacterial activity against Escherichia coli IH3080 by Etest method in presence of NAB7061; format: functional
[27] = tested on: Klebsiella pneumoniae; experiment: Antibacterial activity against Klebsiella pneumoniae ATCC 13883 by Etest method; format: functional; how it was run: as §3
[28] = tested on: Klebsiella pneumoniae; experiment: Antibacterial activity against Klebsiella pneumoniae ATCC 13883 by Etest method in presence of 1 ug/ml NAB7061; format: functional; how it was run: as §3
[29] = tested on: Klebsiella pneumoniae; experiment: Antibacterial activity against Klebsiella pneumoniae ATCC 13883 by Etest method in presence of 2 ug/ml NAB7061; format: functional; how it was run: as §3
[30] = tested on: Klebsiella pneumoniae; experiment: Antibacterial activity against Klebsiella pneumoniae ATCC 13883 by Etest method in presence of 4 ug/ml NAB7061; format: functional; how it was run: as §3
[31] = tested on: Klebsiella pneumoniae; experiment: Antibacterial activity against Klebsiella pneumoniae ATCC 13883 by Etest method in presence of NAB7061; format: functional; how it was run: as §3
[32] = tested on: Enterobacter cloacae; experiment: Antibacterial activity against Enterobacter cloacae ATCC 23355 by Etest method; format: functional; how it was run: as §1
[33] = tested on: Enterobacter cloacae; experiment: Antibacterial activity against Enterobacter cloacae ATCC 23355 […] by Etest method in presence of 1 ug/ml NAB7061; format: functional
[34] = tested on: Enterobacter cloacae; experiment: Antibacterial activity against Enterobacter cloacae ATCC 23355 […] by Etest method in presence of 2 ug/ml NAB7062; format: functional
[35] = tested on: Enterobacter cloacae; experiment: Antibacterial activity against Enterobacter cloacae ATCC 23355 […] by Etest method in presence of 4 ug/ml NAB7064; format: functional
[36] = tested on: Enterobacter cloacae; experiment: Antibacterial activity against Enterobacter cloacae ATCC 23355 […] by Etest method in presence of NAB7061; format: functional
[37] = tested on: Escherichia coli; experiment: Antibacterial activity against Escherichia coli by Etest method in presence of 4 ug/ml NAB7061; format: functional
[38] = tested on: Escherichia coli; experiment: Antibacterial activity against Escherichia coli NCTC13353 by Etest method in presence of 4 ug/ml NAB7062; format: functional
[39] = tested on: Klebsiella pneumoniae; experiment: Antibacterial activity against Klebsiella pneumoniae CCUG45421 by Etest method in presence of 4 ug/ml NAB7063; format: functional
[40] = tested on: Klebsiella pneumoniae; experiment: Antibacterial activity against Klebsiella pneumoniae by Etest method in presence of 4 ug/ml NAB7064; format: functional
[41] = tested on: Klebsiella oxytoca; experiment: Antibacterial activity against Klebsiella oxytoca ATCC 13182 by Etest method in presence of 4 ug/ml NAB7065; format: functional
[42] = tested on: Klebsiella oxytoca; experiment: Antibacterial activity against Klebsiella oxytoca CCUG51683 by Etest method in presence of 4 ug/ml NAB7066; format: functional
[43] = tested on: Enterobacter cloacae; experiment: Antibacterial activity against Enterobacter cloacae CCUG52947 by Etest method in presence of 4 ug/ml NAB7067; format: functional
[44] = tested on: Enterobacter cloacae; experiment: Antibacterial activity against Enterobacter cloacae by Etest method in presence of 4 ug/ml NAB7068; format: functional
[45] = tested on: Citrobacter freundii; experiment: Antibacterial activity against Citrobacter freundii ATCC 8090 by Etest method in presence of 4 ug/ml NAB7069; format: functional
[46] = tested on: Acinetobacter baumannii; experiment: Antibacterial activity against Acinetobacter baumannii ATCC 19606 by Etest method in presence of 4 ug/ml NAB7070; format: functional
[47] = tested on: Acinetobacter baumannii; experiment: Antibacterial activity against Acinetobacter baumannii by Etest method in presence of 4 ug/ml NAB7071; format: functional
[48] = tested on: Serratia marcescens; experiment: Antibacterial activity against Serratia marcescens ATCC 8100 by Etest method in presence of 4 ug/ml NAB7072; format: functional
[49] = tested on: Proteus mirabilis; experiment: Antibacterial activity against Proteus mirabilis ATCC 29906 by Etest method in presence of 4 ug/ml NAB7073; format: functional
[50] = tested on: Proteus vulgaris; experiment: Antibacterial activity against Proteus vulgaris ATCC 13315 by Etest method in presence of 4 ug/ml NAB7074; format: functional
[51] = tested on: Pseudomonas aeruginosa; experiment: Antibacterial activity against Pseudomonas aeruginosa ATCC 27853 by Etest method in presence of 4 ug/ml NAB7075; format: functional

CCCCCCCC(=O)N[C@H](C(=O)N[C@H](CO)C(=O)N[C@H]1CCNC(=O)[C@H]([C@@H](C)O)NC(=O)[C@H](CCN)NC(=O)[C@H](CCN)NC(=O)[C@H](CC(C)C)NC(=O)[C@H](Cc2ccccc2)NC(=O)[C@H](CCN)NC1=O)[C@@H](C)O
Activity [1]: Active

CC[C@H]1OC(=O)[C@H](C)[C@@H](O[C@H]2C[C@@](C)(OC)[C@@H](O)[C@H](C)O2)[C@H](C)[C@@H](O[C@@H]2O[C@H](C)C[C@H](N(C)C)[C@H]2O)[C@](C)(OC)C[C@@H](C)C(=O)[C@H](C)[C@@H](O)[C@]1(C)O [CLARITHROMYCIN]
MIC [2]: 16 µg/mL (≈ 21.4 µM)
MIC [3]: 32 µg/mL
MIC [4]: 32 µg/mL
MIC [5]: 48 µg/mL (≈ 64.2 µM)
MIC [6]: 0.125 µg/mL
MIC [7]: 0.5 µg/mL
MIC [8]: 1.5 µg/mL
MIC [9]: 6 µg/mL (≈ 8.02 µM)
MIC [10]: 2 µg/mL
MIC [11]: 0.094 µg/mL
MIC [12]: 0.5 µg/mL
MIC [13]: 1 µg/mL
MIC [14]: 1.5 µg/mL
MIC [15]: 8 µg/mL (≈ 10.7 µM)
MIC [16]: 16 µg/mL
MIC [17]: 12 µg/mL
MIC [18]: 3 µg/mL
MIC [19]: 0.5 µg/mL
MIC [20]: 0.19 µg/mL
MIC [21]: 0.094 µg/mL
MIC [22]: 12 µg/mL (≈ 16 µM)
MIC [23]: 0.5 µg/mL
MIC [24]: 0.25 µg/mL
MIC [25]: 0.047 µg/mL
MIC [26]: 0.105 µg/mL
MIC [27]: 12 µg/mL (≈ 16 µM)
MIC [28]: 2 µg/mL
MIC [29]: 1 µg/mL
MIC [30]: 0.19 µg/mL
MIC [31]: ≤ 0.141 µg/mL
MIC [32]: 64 µg/mL (≈ 85.6 µM)
MIC [33]: 32 µg/mL
MIC [34]: 1.5 µg/mL
MIC [35]: 0.25 µg/mL
MIC [36]: 0.273 µg/mL
MIC [37]: 0.032 µg/mL
MIC [38]: 1 µg/mL
MIC [39]: 24 µg/mL
MIC [40]: 0.25 µg/mL
MIC [41]: 0.25 µg/mL
MIC [42]: 0.19 µg/mL
MIC [43]: 0.38 µg/mL
MIC [44]: 0.047 µg/mL
MIC [45]: 0.125 µg/mL
MIC [46]: 0.5 µg/mL
MIC [47]: 0.25 µg/mL
MIC [48]: 96 µg/mL
MIC [49]: 24 µg/mL
MIC [50]: 24 µg/mL
MIC [51]: 32 µg/mL
